In one data set the test system is HT-29. The data set is described as follows: Cytotoxicity against human HT-29 cells by MTT assay. It is filed as functional, cell-based. The method, boiled down:
(§1)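 Cells grown in RPMI-1640 with 10% fetal calf serum plus penicillin and streptomycin, 37 °C, 5% CO₂. Compounds in DMSO, final ≤2% (v/v), tested in 96-well cultures with MTT staining. IC₅₀ = concentration cutting optical density 50% versus untreated cells; three replicate wells per point; mean of three independent determinations.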
A general note: Tetrazolium assays rely on reduction of a dye to a coloured formazan, in cell work by metabolically active cells.

Another data set has as its system OS-RC-2. Briefly: Cytotoxicity against human OS-RC2 cells by MTT assay. It is filed as functional, cell-based. The method, boiled down: as §1
A further data set concerns CWR22R. Briefly: Cytotoxicity against human 22Rv1 cells by MTT assay. It is filed as functional, cell-based. The method, boiled down: as §1
Data set [1] can be described thus: Cytotoxicity against human Blu-87 cells by MTT assay. It is filed as functional, cell-based. The method, boiled down:
as §1

Another data set deals with Mus musculus. The data set is described as follows: Neurotoxicity in ip dosed C57BL/6 mouse assessed as tremble, twitch, jumping and supination response. It is filed as toxicity, organism-based. Conditions: in vivo. The method, boiled down:
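C57BL/6 mice (9–12 weeks, 18–22 g), fasted overnight with water, dosed i.p. with 1.0–500 mg/kg in 0.5% CMC-Na; 10 per group (5 male, 5 female). Watched continuously 2 h for tremor, twitch, jumping, supination and other behavior, then intermittently to 24 h and occasionally to 14 days; killed day 14, with heart, liver and kidneys inspected.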

Another data set concerns A549. The data set is described as follows: Cytotoxicity against human A549 cells by MTT assay. It is filed as functional, cell-based. The method, boiled down: as §1
The subject of a further data set is 769-P. Briefly: Cytotoxicity against human 769-P cells by MTT assay. It is filed as functional, cell-based. The method, boiled down:
as §1

Data set [2] can be described thus: Acute toxicity in ip dosed C57BL/6 mouse measured up to 14 days. Conditions: in vivo. It is filed as organism-based. The method, boiled down: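 Healthy C57BL/6 mice (9–12 weeks, 18–22 g), fasted overnight, 10 per group (5 male, 5 female). Single i.p. dose, 1.0 to 500 mg/kg in 0.5% CMC-Na. Watched continuously for 2 h, intermittently over 24 h, then occasionally to day 14 for behaviour, deaths and delayed effects. Heart, liver and kidneys inspected at necropsy. LD50 derived graphically.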

Another data set has as its system KB. Briefly: Cytotoxicity against human KB cells by MTT assay. It is filed as functional, cell-based. The method, boiled down: as §1
Another data set concerns 786-0. The data set is described as follows: Cytotoxicity against human 786-0 cells by MTT assay. It is filed as functional, cell-based. The method, boiled down:
as §1

The next data set deals with A-375. The data set is described as follows: Cytotoxicity against human A375 cells by MTT assay. It is filed as functional, cell-based. The method, boiled down:
as §1

Data set [3] relates to Lewis lung carcinoma cell line. Briefly: Antitumor activity against mouse LLC cells xenografted in mouse assessed as tumor inhibition at 1 mg/kg, ip qd for 7 days measured every 3 days for 21 days. It is filed as functional. Conditions: route intraperitoneal.
Data set [4] is described as follows: Antitumor activity against mouse Sarcoma 180 cells xenografted in mouse assessed as tumor inhibition at 1 mg/kg, ip qd for 7 days measured every 3 days for 21 days. It is filed as functional. Conditions: Sarcoma-180, ip, route intraperitoneal.
The next data set concerns U-251. Briefly: Cytotoxicity against human U251 cells by MTT assay. It is filed as functional, cell-based. The method, boiled down:
as §1

For the next data set, the system named is SCaBER. The data set is described as follows: Cytotoxicity against human SCaBER cells by MTT assay. It is filed as functional, cell-based. The method, boiled down:
as §1

For data set [5], the system named is Lewis lung carcinoma cell line. Briefly: Antitumor activity against mouse LLC cells xenografted in mouse assessed as tumor inhibition at 20 mg/kg, ip qd for 7 days measured every 3 days for 21 days. It is filed as functional. Conditions: route intraperitoneal.
A further data set concerns BGC-823. The data set is described as follows: Cytotoxicity against human BGC823 cells by MTT assay. It is filed as functional, cell-based. The method, boiled down: as §1
Data set [6] is described as follows: Antitumor activity against mouse Sarcoma 180 cells xenografted in mouse assessed as tumor inhibition at 20 mg/kg, ip qd for 7 days measured every 3 days for 21 days. It is filed as functional. Conditions: Sarcoma-180, ip, route intraperitoneal.
A further data set relates to Bel-7402. The data set is described as follows: Cytotoxicity against human Bel7402 cells by MTT assay. It is filed as functional, cell-based. The method, boiled down:
as §1

Another data set concerns HeLa. The data set is described as follows: Cytotoxicity against human HeLa cells by MTT assay. It is filed as functional, cell-based. The method, boiled down: as §1
The test system of a further data set is MCF7. The data set is described as follows: Cytotoxicity against human MCF7 cells by MTT assay. It is filed as functional, cell-based. The method, boiled down:
as §1

Another data set deals with HepG2. The data set is described as follows: Cytotoxicity against human HepG2 cells by MTT assay. It is filed as functional, cell-based. The method, boiled down:
as §1

Data set [7] deals with Lewis lung carcinoma cell line. The data set is described as follows: Antitumor activity against mouse LLC cells xenografted in mouse assessed as tumor inhibition at 3 mg/kg, ip qd for 7 days measured every 3 days for 21 days. Conditions: route intraperitoneal. It is filed as functional.
The nature of data set [8]: Antitumor activity against mouse Sarcoma 180 cells xenografted in mouse assessed as tumor inhibition at 3 mg/kg, ip qd for 7 days measured every 3 days for 21 days. It is filed as functional. Conditions: Sarcoma-180, ip, route intraperitoneal.
In data set [9] the test system is Lewis lung carcinoma cell line. The data set is described as follows: Antitumor activity against mouse LLC cells xenografted in mouse assessed as tumor inhibition at 1.2 mg/kg, ip qd for 7 days measured every 3 days for 21 days. It is filed as functional. To be noted: route intraperitoneal.
Data set [10] in a line: Antitumor activity against mouse Sarcoma 180 cells xenografted in mouse assessed as tumor inhibition at 1.2 mg/kg, ip qd for 7 days measured every 3 days for 21 days. It is filed as functional. Conditions: Sarcoma-180, ip, route intraperitoneal.
Data set [11] concerns Lewis lung carcinoma cell line. The data set is described as follows: Antitumor activity against mouse LLC cells xenografted in mouse assessed as tumor inhibition at 0.63 mg/kg, ip qd for 7 days measured every 3 days for 21 days. It is filed as functional. To be noted: route intraperitoneal.
Data set [12] in a line: Antitumor activity against mouse Sarcoma 180 cells xenografted in mouse assessed as tumor inhibition at 0.63 mg/kg, ip qd for 7 days measured every 3 days for 21 days. It is filed as functional. Conditions: Sarcoma-180, ip, route intraperitoneal.
For data set [13], the system named is Lewis lung carcinoma cell line. Briefly: Antitumor activity against mouse LLC cells xenografted in mouse assessed as tumor inhibition at 30 mg/kg, ip qd for 7 days measured every 3 days for 21 days. To be noted: read-out: INH.
Data set [14] is described as follows: Antitumor activity against mouse Sarcoma 180 cells xenografted in mouse assessed as tumor inhibition at 30 mg/kg, ip qd for 7 days measured every 3 days for 21 days. Conditions: Sarcoma-180, ip, read-out: INH.
Data set [15] in a line: Antitumor activity against mouse Sarcoma 180 cells xenografted in mouse assessed as tumor inhibition at 7.5 mg/kg, ip qd for 7 days measured every 3 days for 21 days. It is filed as functional. To be noted: Sarcoma-180, ip, route intraperitoneal. The method, boiled down: (§2)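 Tumour cells passaged in mice for 7 days, then harvested. Viable cells (2 × 10⁶/mouse) injected s.c. into the armpit. Starting 24 h later, compound given i.p. once daily for 7 days, 10 female mice per group. Mice killed on day 21 after inoculation and tumours excised and weighed. Inhibition = (C − T)/C × 100, using mean tumour weights of treated (T) and negative control (C) groups.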

The test system of data set [16] is Lewis lung carcinoma cell line. Briefly: Antitumor activity against mouse LLC cells xenografted in mouse assessed as tumor inhibition at 7.5 mg/kg, ip qd for 7 days measured every 3 days for 21 days. It is filed as functional. Conditions: route intraperitoneal. The method, boiled down: as §2

As to `Cc1c2c(cc[n+]1Cc1ccccc1)c1ccc(OCc3ccccc3)cc1n2CC(C)C.[Br-]`, the concentration for half-maximal inhibition (IC50) (in general, the concentration that inhibits the measured activity by half) was 3400 nM in the data set on HT-29; 4600 nM in the data set with OS-RC-2; < 1500 nM with CWR22R; 6900 nM in data set [1]; 3500 nM in the data set with A549; 2400 nM with 769-P. For the same molecule, the IC50 in the data set with KB was < 1500 nM; in the data set on 786-0, < 1500 nM; in the data set with A-375 it was 3300 nM; with U-251 it was < 1500 nM; with SCaBER, 4600 nM. Further, the Activity entry in the data set with Mus musculus is recorded as “Non-toxic”. For the same molecule, the 50% lethal dose (LD50) – broadly, the dose at which mortality reaches 50% – at 336 h in data set [2] was found to be 5 mg/kg. Besides, the inhibition in vivo at 1 mg/kg in data set [3] stood at 23.7%; in [4], 52.6%.
On to `CCC(CC)Oc1ccc2c3ccnc(C)c3n(CCCc3ccccc3)c2c1`, for which the figures for the inhibition in vivo at 20 mg/kg in [5] and in [6] were 27.1% and 30.1%, respectively. Besides, the IC50 in the data set with BGC-823 turned out to be 18300 nM; in the data set with Bel-7402 it was 34300 nM; in the data set with HeLa it was 70100 nM; in the data set with MCF7 it was 41900 nM; in the data set with HepG2, 7300 nM. Moreover, the Activity result with Mus musculus is recorded as “Non-toxic”. In addition, in data set [2], the 50% lethal dose (LD50) at 336 h came out at 100 mg/kg.
`CCn1c2cc(OCCCc3ccccc3)ccc2c2cc[n+](Cc3ccccc3)c(C)c21.[Br-]`: the concentration for half-maximal inhibition (IC50) in the data set with HT-29 was determined as 4200 nM; in the data set on OS-RC-2 it was 2200 nM; in [1] it was 17300 nM; in the data set on BGC-823, 7600 nM; in the data set on A549, 2300 nM; in the data set with 769-P, 5000 nM. Moreover, the half-maximal inhibitory concentration (IC50) was 2400 nM with Bel-7402; < 1500 nM with KB; 1500 nM with 786-0; 2400 nM with A-375; 2200 nM with HeLa; 2800 nM in the data set on MCF7. The IC50 with HepG2 worked out at 7600 nM; in the data set with U-251, 10500 nM; with SCaBER, 16200 nM. Further, in the data set on Mus musculus, the Activity result is given as “Non-toxic”. The inhibition in vivo at 3 mg/kg in data set [7] was found to be 27.2%; in data set [8], 53.1%. In data set [2], this molecule displayed an LD50 at 336 h of 15 mg/kg.
Consider `CCC(CC)Oc1ccc2c3cc[n+](Cc4ccccc4)c(C)c3n(CCCc3ccccc3)c2c1.[Br-]`, for which the concentration for half-maximal inhibition (IC50) was 2000 nM with HT-29; 2500 nM with OS-RC-2; < 1500 nM with CWR22R; 2100 nM in [1]; 2500 nM in the data set on BGC-823; 2000 nM with A549. In addition, the half-inhibitory concentration (IC50) was < 1500 nM with 769-P; 810 nM in the data set on Bel-7402; < 1500 nM in the data set with KB; < 1500 nM in the data set with 786-0; < 1500 nM in the data set on A-375; 1500 nM in the data set on HeLa. The half-maximal inhibitory concentration (IC50) with MCF7 was 1800 nM; with HepG2, 3100 nM; with U-251, 2100 nM; in the data set on SCaBER, 4400 nM. Moreover, the Activity entry with Mus musculus is recorded as “Non-toxic”. Also, the LD50 at 336 h in data set [2] was found to be 6.25 mg/kg. The inhibition in vivo at 1.2 mg/kg in [9] was 28%; in data set [10], 41.5%.
Turning to `Cc1c2c(cc[n+]1Cc1ccccc1)c1ccc(OCCCc3ccccc3)cc1n2CCCc1ccccc1.[Br-]`, the IC50 worked out at 2000 nM in the data set with HT-29; 3100 nM with OS-RC-2; 2300 nM with CWR22R; 1500 nM in data set [1]; 2500 nM in the data set with BGC-823; 3300 nM in the data set on A549. In addition, the IC50 with 769-P was 2900 nM; with Bel-7402, 2000 nM; in the data set on KB, < 1500 nM; in the data set with 786-0, 2200 nM; in the data set on A-375, < 1500 nM; with HeLa, 3100 nM. The half-inhibitory concentration (IC50) turned out to be 6600 nM in the data set with MCF7, 3800 nM with HepG2, 740 nM in the data set on U-251 and 7700 nM in the data set with SCaBER. Also, the results for the inhibition in vivo at 0.63 mg/kg in [11] and in data set [12] were 33.7% and 46.1%, respectively. Moreover, the Activity entry with Mus musculus is recorded as “Non-toxic”. This molecule had an LD50 at 336 h in [2] of 3.75 mg/kg.
With `O=P1(N(CCCl)CCCl)NCCCO1` (centres undefined) [CYCLOPHOSPHAMIDE ANHYDROUS], the Activity entry with Mus musculus is reported as “Non-toxic”. The figures for the inhibition in vivo at 30 mg/kg in data set [13] and in data set [14] were 85.6% and 88.7%, respectively.
On to `COc1ccc2c(c1)[nH]c1c(C)nccc12` [HARMINE], for which the inhibition in vivo at 7.5 mg/kg in data set [15] was found to be 30.8%; in data set [16], 33.7%. Further, the Activity result with Mus musculus is recorded as “Toxic”.
